Measured values taken from ChEMBL document CHEMBL1932931, “Analogues of doxanthrine reveal differences between the dopamine D1 receptor binding properties of chromanoisoquinolines and hexahydrobenzo[a]phenanthridines” (Eur J Med Chem, 2012).

Legend:
[1] = species: Sus scrofa; experiment: Selectivity ratio of Ki for dopamine D2-like receptor in porcine striatal homogenates to Ki for dopamine D1-like receptor in porcine striatal homogenates; format: tissue-based
[2] = Displacement of [3H]spiperone from dopamine D2-like receptor in porcine striatal homogenates after 30 mins by scintillation counting; format: tissue-based, Sus scrofa
[3] = Displacement of [3H]SCH-23390 from dopamine D1-like receptor in porcine striatal homogenates after 30 mins by scintillation counting; format: tissue-based, Sus scrofa
Summary of the method: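 Fresh porcine striatum was homogenized in 20 mM Hepes/0.32 M sucrose (pH 7.4), and the P2 membrane pellet was washed in 50 mM Tris (pH 7.4) and stored at -80 °C. Incubation was 30 min at 37 °C, then filtration and scintillation counting. Values are means ± SEM of 4-11 independent experiments.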

[4] = Selectivity ratio of Ki for dopamine D1 receptor to Ki for dopamine D2 receptor
[5] = molecular target: D(2) dopamine receptor (Homo sapiens, UniProt P14416); experiment: Binding affinity to dopamine D2 receptor
Sequence of D(2) dopamine receptor (P14416 whole entry): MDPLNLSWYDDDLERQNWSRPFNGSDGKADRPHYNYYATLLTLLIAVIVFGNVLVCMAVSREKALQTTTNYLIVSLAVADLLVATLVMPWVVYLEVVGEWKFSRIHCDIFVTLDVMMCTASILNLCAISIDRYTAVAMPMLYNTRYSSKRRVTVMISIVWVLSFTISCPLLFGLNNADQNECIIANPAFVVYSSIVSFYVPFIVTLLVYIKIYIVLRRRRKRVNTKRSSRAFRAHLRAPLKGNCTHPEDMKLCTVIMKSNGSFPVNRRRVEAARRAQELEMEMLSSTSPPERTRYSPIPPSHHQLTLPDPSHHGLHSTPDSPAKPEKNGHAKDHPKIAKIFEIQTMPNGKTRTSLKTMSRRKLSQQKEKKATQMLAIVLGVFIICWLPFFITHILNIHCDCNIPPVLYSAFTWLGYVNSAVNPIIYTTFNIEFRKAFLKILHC

SMILES | Ratio Ki [1] | Ki [2] | Ki [3] | Ratio Ki [4] | Ki [5]
Oc1cc2c(cc1O)[C@H]1c3cc(C(F)(F)F)ccc3CN[C@@H]1CO2 (racemic) | 14 | 6.9 µM | 0.57 µM |  | 
Oc1cc2c(cc1O)[C@H]1c3ccccc3CN[C@@H]1CS2 (racemic) | 15 | 2.5 µM | 0.2 µM |  | 
CCc1ccc2c(c1)[C@@H]1c3cc(O)c(O)cc3CC[C@H]1NC2 |  |  |  | 14.5 | 0.42 µM
Cc1ccc2c(c1)[C@@H]1c3cc(O)c(O)cc3CC[C@H]1NC2 |  |  |  | 34.7 | 
CN1CCc2cc(Cl)c(O)cc2[C@@H](c2ccccc2)C1 |  |  | 0.00046 µM |  | 
Oc1cc2c(cc1O)[C@H]1c3cc(F)ccc3CN[C@@H]1CO2 (racemic) | 8.5 | 0.74 µM | 0.11 µM |  | 
CCc1ccc2c(c1)[C@@H]1c3cc(O)c(O)cc3OC[C@H]1NC2 (racemic) | 49 | 6.4 µM | 0.18 µM |  | 
Cc1ccc2c(c1)[C@@H]1c3cc(O)c(O)cc3OC[C@H]1NC2 (racemic) | 55 | 6.8 µM | 0.15 µM |  | 
